Calls of active or inactive are those of the source. The rule behind the calls is not given here.
Key:
Mus musculus [1] = assay: Antinociceptive activity in CD-1 mouse assessed as reduction of formalin-induced paw licking activity at 100 mg/kg, ip administered 15 mins prior to formalin-challenge measured after 5 to 30 mins; assay type: functional, organism-based; set-up: dose 100 mg/kg
How it was run: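 Formalin injected intradermally in mice. Formalin-induced nociceptive behaviour is scored separately in the early and late phases of the test.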

[2] = biological target: T1, 5-hydroxytryptamine receptor 1A (Rattus norvegicus, UniProt P19327); assay: Displacement of [3H]-8-OH-DPAT from 5-HT1A receptor in Sprague-Dawley rat cerebral cortex after 15 mins; assay type: tissue-based
T1 sequence (P19327 whole entry): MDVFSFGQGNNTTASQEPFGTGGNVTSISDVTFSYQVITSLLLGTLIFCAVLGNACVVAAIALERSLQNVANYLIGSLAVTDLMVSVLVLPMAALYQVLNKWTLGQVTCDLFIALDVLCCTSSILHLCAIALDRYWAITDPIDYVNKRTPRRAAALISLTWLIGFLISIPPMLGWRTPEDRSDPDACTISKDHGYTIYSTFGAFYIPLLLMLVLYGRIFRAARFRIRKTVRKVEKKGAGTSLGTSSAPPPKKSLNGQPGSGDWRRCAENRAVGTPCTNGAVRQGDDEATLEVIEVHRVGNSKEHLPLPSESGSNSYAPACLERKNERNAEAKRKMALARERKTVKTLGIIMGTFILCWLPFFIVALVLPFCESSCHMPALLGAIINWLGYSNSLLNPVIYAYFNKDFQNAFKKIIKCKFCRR

[3] = biological target: 5-hydroxytryptamine receptor 4 (Rattus norvegicus, UniProt Q62758); assay: Displacement of [3H]GR113808 from 5-HT4 receptor in Sprague-Dawley rat striatum after 30 mins
Chain of 5-hydroxytryptamine receptor 4 (Q62758 whole entry): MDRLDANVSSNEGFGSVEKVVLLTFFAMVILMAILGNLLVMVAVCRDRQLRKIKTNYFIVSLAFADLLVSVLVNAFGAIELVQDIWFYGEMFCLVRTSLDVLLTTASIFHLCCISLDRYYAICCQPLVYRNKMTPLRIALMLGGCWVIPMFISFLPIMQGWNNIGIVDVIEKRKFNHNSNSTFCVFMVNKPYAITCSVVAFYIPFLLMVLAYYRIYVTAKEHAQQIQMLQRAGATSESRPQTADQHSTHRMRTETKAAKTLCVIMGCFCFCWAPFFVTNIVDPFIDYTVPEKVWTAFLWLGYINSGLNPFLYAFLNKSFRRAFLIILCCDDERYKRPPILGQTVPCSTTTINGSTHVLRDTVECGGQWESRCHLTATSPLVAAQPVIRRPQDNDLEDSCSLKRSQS

[4] = biological target: 5-hydroxytryptamine receptor 2A (Rattus norvegicus, UniProt P14842); assay: Displacement of [3H]ketanserin from 5-HT2A receptor in Sprague-Dawley rat frontal cortex after 15 mins; assay type: tissue-based
Chain of 5-hydroxytryptamine receptor 2A (P14842 whole entry): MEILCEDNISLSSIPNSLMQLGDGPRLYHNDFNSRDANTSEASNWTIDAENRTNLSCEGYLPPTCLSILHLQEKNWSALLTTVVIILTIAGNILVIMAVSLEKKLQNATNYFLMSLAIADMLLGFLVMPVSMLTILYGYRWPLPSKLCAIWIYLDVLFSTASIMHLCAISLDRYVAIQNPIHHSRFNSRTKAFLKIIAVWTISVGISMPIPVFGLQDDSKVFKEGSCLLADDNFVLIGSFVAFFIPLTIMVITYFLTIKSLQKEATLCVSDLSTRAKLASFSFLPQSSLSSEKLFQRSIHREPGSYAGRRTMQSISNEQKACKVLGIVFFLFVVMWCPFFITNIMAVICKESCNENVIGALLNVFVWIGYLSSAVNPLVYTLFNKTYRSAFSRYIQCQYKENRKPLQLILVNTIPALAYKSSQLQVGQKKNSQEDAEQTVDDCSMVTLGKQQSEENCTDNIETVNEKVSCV

[5] = biological target: 5-hydroxytryptamine receptor 7 (Rattus norvegicus, UniProt P32305); assay: Displacement of [3H]-5-CT from 5-HT7 receptor in Sprague-Dawley rat hypothalamus after 120 mins
Chain of 5-hydroxytryptamine receptor 7 (P32305 whole entry): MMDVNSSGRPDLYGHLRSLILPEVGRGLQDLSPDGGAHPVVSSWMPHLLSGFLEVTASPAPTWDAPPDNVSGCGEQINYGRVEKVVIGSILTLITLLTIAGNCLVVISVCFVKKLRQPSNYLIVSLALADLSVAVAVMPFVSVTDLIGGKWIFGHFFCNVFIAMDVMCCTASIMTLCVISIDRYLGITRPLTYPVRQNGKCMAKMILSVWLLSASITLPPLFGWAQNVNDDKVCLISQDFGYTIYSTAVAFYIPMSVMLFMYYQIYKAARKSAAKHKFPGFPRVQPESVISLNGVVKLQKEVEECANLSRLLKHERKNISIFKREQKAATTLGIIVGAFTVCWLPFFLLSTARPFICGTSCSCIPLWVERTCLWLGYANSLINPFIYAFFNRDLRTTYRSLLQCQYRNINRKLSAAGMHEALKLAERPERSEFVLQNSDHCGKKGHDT

[6] = biological target: T2, 5-hydroxytryptamine receptor 3A (Rattus norvegicus, UniProt P35563); assay: Displacement of [3H]LY 278584 from 5-HT3 receptor in Sprague-Dawley rat cerebral cortex after 30 mins; assay type: tissue-based
T2 sequence (P35563 whole entry): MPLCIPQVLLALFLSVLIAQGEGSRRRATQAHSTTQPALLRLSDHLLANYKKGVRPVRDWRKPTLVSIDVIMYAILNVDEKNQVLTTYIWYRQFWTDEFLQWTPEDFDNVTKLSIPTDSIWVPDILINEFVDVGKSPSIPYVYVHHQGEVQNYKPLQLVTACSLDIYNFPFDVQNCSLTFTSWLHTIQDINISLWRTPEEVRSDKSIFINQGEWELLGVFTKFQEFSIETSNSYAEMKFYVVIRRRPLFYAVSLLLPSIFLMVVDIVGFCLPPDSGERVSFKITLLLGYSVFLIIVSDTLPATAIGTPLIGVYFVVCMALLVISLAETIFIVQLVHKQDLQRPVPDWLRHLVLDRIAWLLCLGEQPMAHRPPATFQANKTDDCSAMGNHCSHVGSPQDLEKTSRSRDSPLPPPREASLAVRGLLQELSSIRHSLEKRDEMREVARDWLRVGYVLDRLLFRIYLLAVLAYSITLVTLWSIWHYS

CYP2D6 = CYP2D6 (Homo sapiens, UniProt P10635); assay: Inhibition of human recombinant microsomal CYP2D6 using {3-[2-(N,N-diethyl-N-methylamino)ethyl]-7-methoxy-4-methylcoumarin} as substrate assessed as remaining activity at 10 uM after 30 mins by spectrofluorimetric analysis relative to control; assay type: ADME; details: read-out: Activity
Chain of CYP2D6 (P10635 whole entry): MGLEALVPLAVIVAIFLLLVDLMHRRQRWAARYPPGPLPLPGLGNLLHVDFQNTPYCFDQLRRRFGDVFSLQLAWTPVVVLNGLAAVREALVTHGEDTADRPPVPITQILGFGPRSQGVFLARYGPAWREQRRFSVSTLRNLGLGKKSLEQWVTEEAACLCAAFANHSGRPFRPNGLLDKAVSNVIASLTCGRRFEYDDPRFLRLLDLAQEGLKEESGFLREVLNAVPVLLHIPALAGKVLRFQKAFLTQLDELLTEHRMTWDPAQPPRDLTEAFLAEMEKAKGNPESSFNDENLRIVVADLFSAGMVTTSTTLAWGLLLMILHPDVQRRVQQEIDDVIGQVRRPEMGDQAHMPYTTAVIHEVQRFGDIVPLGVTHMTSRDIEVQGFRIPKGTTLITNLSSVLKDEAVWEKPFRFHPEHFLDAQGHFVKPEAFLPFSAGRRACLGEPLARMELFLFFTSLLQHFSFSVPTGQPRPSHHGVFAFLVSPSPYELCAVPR

[7] = Half life in Sprague-Dawley rat liver microsomes at 1 to 5 uM by HPLC-MS analysis; assay type: ADME, Microsome
How it was run: (§1)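 Incubation mixtures pre-equilibrated at 37 °C with NADPH and MgCl2, then rat or human liver microsomes added to start the reaction. Aliquots were withdrawn and quenched at several time points, and percent parent remaining was measured by HPLC-MS and plotted against time. t1/2 was taken from the slope of peak area over time and used to calculate CLint.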

[8] = Intrinsic clearance in human liver microsomes at 1 to 5 uM by HPLC-MS analysis; assay type: ADME, Microsome; details: read-out: CLH; how it was run: as §1
Mus musculus [9] = organism: Mus musculus; assay: Hypothermic activity in Swiss mouse assessed as change in rectal temperature after 60 mins; assay type: functional; details: 1 h, read-out: MED
[10] = Intrinsic clearance in Sprague-Dawley rat liver microsomes at 1 to 5 uM by HPLC-MS analysis; assay type: ADME, Microsome; details: read-out: CLH; how it was run: as §1
Mus musculus [11] = assay: Antinociceptive activity in CD-1 mouse assessed as reduction of formalin-induced paw licking activity at 3 mg/kg, ip administered 15 mins prior to formalin-challenge measured after 15 to 30 mins; assay type: functional, organism-based; set-up: dose 3 mg/kg
Albumin = Albumin (Homo sapiens, UniProt P02768); assay: Binding affinity to human serum albumin at 5 uM after 12 mins by HPLC-MS analysis relative to control; assay type: ADME; details: isolated protein, 0.2 h
Chain of Albumin (P02768 whole entry): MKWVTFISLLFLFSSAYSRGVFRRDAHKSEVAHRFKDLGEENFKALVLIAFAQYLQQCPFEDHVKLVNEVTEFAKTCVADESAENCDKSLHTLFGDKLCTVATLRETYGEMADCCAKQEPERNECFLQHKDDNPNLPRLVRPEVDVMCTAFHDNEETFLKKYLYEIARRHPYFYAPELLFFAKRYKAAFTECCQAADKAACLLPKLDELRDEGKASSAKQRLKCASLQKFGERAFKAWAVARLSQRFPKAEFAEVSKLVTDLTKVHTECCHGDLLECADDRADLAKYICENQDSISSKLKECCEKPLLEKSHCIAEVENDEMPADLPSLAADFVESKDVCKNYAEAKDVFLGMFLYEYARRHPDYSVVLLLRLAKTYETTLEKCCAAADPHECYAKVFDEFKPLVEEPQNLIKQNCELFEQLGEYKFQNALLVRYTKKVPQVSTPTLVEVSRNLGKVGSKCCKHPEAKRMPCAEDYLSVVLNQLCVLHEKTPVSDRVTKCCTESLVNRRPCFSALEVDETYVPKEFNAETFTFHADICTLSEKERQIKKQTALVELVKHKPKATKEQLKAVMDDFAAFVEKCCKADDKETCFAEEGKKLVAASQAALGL

[12] = Half life in human liver microsomes at 1 to 5 uM by HPLC-MS analysis; assay type: ADME, Microsome; how it was run: as §1
[13] = biological target: T3, 5-hydroxytryptamine receptor 1A (Homo sapiens, UniProt P08908); assay: Agonist activity at human 5-HT1A receptor expressed in human HeLa cells assessed as inhibition of forskolin-stimulated cAMP formation after 10 mins by RIA; assay type: functional, cell-based
T3 sequence (P08908 whole entry): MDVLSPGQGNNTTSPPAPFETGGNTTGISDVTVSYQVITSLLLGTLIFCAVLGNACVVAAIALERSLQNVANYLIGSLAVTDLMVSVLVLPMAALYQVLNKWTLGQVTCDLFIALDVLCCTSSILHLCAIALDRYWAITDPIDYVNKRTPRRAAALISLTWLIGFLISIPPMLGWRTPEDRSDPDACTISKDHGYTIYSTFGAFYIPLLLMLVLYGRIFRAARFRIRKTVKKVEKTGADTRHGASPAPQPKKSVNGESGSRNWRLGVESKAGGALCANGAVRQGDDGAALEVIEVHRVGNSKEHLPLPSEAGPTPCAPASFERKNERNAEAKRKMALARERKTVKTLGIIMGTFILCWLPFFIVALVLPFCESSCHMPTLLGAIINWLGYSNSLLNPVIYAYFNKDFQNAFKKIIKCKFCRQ

[14] = biological target: T3, 5-hydroxytryptamine receptor 1A; assay: Partial agonist activity at human 5-HT1A receptor expressed in human HeLa cells assessed as inhibition of forskolin-stimulated cAMP formation after 10 mins by RIA; assay type: functional, cell-based

| SMILES | Ki [2] [nM] | Ki [3] [nM] | Ki [4] [nM] | Ki [5] [nM] | Ki [6] [nM] | other results |
| --- | --- | --- | --- | --- | --- | --- |
| NCC1(CC(=O)O)CCCCC1 | – | – | – | – | – | Activity (Mus musculus [1]): Active |
| O=C1C2CCCN2C(=O)N1CCCCNCCOc1ccc(C(F)(F)F)cc1 (configuration not stated) | > 1000 | – | – | – | – | – |
| COc1cccc(OCCNCCCCN2C(=O)C3CCCN3C2=O)c1 (configuration not stated) | 34 | > 1000 | > 1000 | > 1000 | > 1000 | – |
| N#Cc1ccccc1OCCNCCCCN1C(=O)C2CCCN2C1=O (configuration not stated) | > 1000 | – | – | – | – | – |
| O=C1C2CCCN2C(=O)N1CCCCNCCOc1cccc2cccnc12 (configuration not stated) | 44 | > 1000 | > 1000 | 15 | > 1000 | – |
| Cc1cccc(OCCNCCCCN2C(=O)C3CCCN3C2=O)c1C (configuration not stated) | 45 | > 1000 | 310 | > 1000 | > 1000 | – |
| N#Cc1cccc(OCCNCCCCN2C(=O)C3CCCN3C2=O)c1 (configuration not stated) | > 1000 | – | – | – | – | – |
| COc1ccccc1CNCCCCN1C(=O)C2CCCN2C1=O (configuration not stated) | > 1000 | – | – | – | – | – |
| COc1ccc(OCCNCCCCN2C(=O)C3CCCN3C2=O)c2ccccc12 (configuration not stated) | 27 | > 1000 | > 1000 | 301 | > 1000 | – |
| O=C1C2CCCN2C(=O)N1CCCCNCCOc1ccccc1C(F)(F)F (configuration not stated) | 510 | – | – | – | – | – |
| O=C1C2CCCN2C(=O)N1CCCCNCCOc1ccccc1Br (configuration not stated) | 62 | – | – | – | – | – |
| CCc1cccc(OCCNCCCCN2C(=O)C3CCCN3C2=O)c1 (configuration not stated) | 30 | > 1000 | > 1000 | > 1000 | > 1000 | – |
| O=C1C2CCCN2C(=O)N1CCCCNCCOc1cccc(-c2ccccc2)c1 (configuration not stated) | 72 | – | – | – | – | – |
| O=C1C2CCCN2C(=O)N1CCCCNCCOc1ccc(Br)cc1 (configuration not stated) | > 1000 | – | – | – | – | – |
| Cl.O=C1C2CCCN2C(=O)N1CCCCNCCOc1ccccc1 (configuration not stated) | – | > 1000 | > 1000 | > 1000 | > 1000 | activity at 0.5 h, 10 µM (CYP2D6): 24%; half-life at up to 5 µM [7]: 0.167 h; CLint scaled at up to 5 µM [8]: 4.1 mL/min/kg; minimal effective dose (Mus musculus [9]): 2.5 mg/kg; CLint scaled at up to 5 µM [10]: 140 mL/min/kg; Activity (Mus musculus [11]): Active; Activity (Albumin): 38%; half-life at up to 5 µM [12]: 2.52 h |
| O=C1C2CCCN2C(=O)N1CCCCNCCOc1cccc(C(F)(F)F)c1 (configuration not stated) | 38.9 | – | – | – | – | – |

| SMILES | Ki [2] [nM] | Ki [3] [nM] | Ki [4] [nM] | Ki [5] [nM] | Ki [6] [nM] | other results |
| --- | --- | --- | --- | --- | --- | --- |
| Cl.O=C1C2CCCN2C(=O)N1CCCCNCCOc1cccc2ccccc12 (configuration not stated) | – | > 1000 | 41 | – | > 1000 | activity at 0.5 h, 10 µM (CYP2D6): 6%; half-life at up to 5 µM [7]: 0.135 h; CLint scaled at up to 5 µM [8]: 5.1 mL/min/kg; minimal effective dose (Mus musculus [9]): 10 mg/kg; CLint scaled at up to 5 µM [10]: 171 mL/min/kg; Activity (Mus musculus [11]): Active; Activity (Albumin): 60%; half-life at up to 5 µM [12]: 2.05 h; EC50 [13]: 45 nM |
| COc1ccc(OCCNCCCCN2C(=O)C3CCCN3C2=O)cc1 (configuration not stated) | > 1000 | – | – | – | – | – |
| COc1cc(COc2cc(N)c(Cl)cc2C(=O)CCC2CCN(CCNS(C)(=O)=O)CC2)cc(OC)c1 | – | 3.9 | – | – | – | – |
| COc1ccccc1OCCNCCCCN1C(=O)C2CCCN2C1=O.Cl (configuration not stated) | 4.8 | > 1000 | 267 | > 1000 | > 1000 | activity at 0.5 h, 10 µM (CYP2D6): 48%; half-life at up to 5 µM [7]: 0.162 h; CLint scaled at up to 5 µM [8]: 2.6 mL/min/kg; minimal effective dose (Mus musculus [9]): 0.625 mg/kg; CLint scaled at up to 5 µM [10]: 145 mL/min/kg; Activity (Mus musculus [11]): Active; Activity (Albumin): 25%; half-life at up to 5 µM [12]: 3.95 h; EC50 [13]: 23 nM |
| O=C1C2CCCN2C(=O)N1CCCCNCCOc1ccc2ccccc2c1 (configuration not stated) | 41 | > 1000 | 422 | > 1000 | > 1000 | – |
| CCc1ccccc1OCCNCCCCN1C(=O)C2CCCN2C1=O.Cl (configuration not stated) | 16.8 | > 1000 | 366 | 185 | > 1000 | activity at 0.5 h, 10 µM (CYP2D6): 13%; half-life at up to 5 µM [7]: 0.178 h; CLint scaled at up to 5 µM [8]: 4.6 mL/min/kg; minimal effective dose (Mus musculus [9]): 10 mg/kg; CLint scaled at up to 5 µM [10]: 131 mL/min/kg; Activity (Albumin): 55%; half-life at up to 5 µM [12]: 2.28 h; EC50 [14]: 1200 nM |
| O=C1C2CCCN2C(=O)N1CCCCNCCOc1ccc(-c2ccccc2)cc1 (configuration not stated) | > 1000 | – | – | – | – | – |
| O=C1C2CCCN2C(=O)N1CCCCNCCOc1ccccc1-c1ccccc1 (configuration not stated) | 26 | > 1000 | > 1000 | 101 | > 1000 | – |
| CC(C)c1ccccc1OCCNCCCCN1C(=O)C2CCCN2C1=O (configuration not stated) | 38 | > 1000 | 260 | > 1000 | > 1000 | – |
| NCCc1c[nH]c2ccc(C(N)=O)cc12 | – | – | – | 1.8 | – | – |
| CCc1ccc(OCCNCCCCN2C(=O)C3CCCN3C2=O)cc1 (configuration not stated) | 742 | – | – | – | – | – |
| N#Cc1ccc(OCCNCCCCN2C(=O)C3CCCN3C2=O)cc1 (configuration not stated) | > 1000 | – | – | – | – | – |
| O=C1C2CCCN2C(=O)N1CCCCNCCOc1cccc2c1CCCC2 (configuration not stated) | 38 | > 1000 | 49 | > 1000 | > 1000 | – |
| COc1cc(F)ccc1OCCNCCCCN1C(=O)C2CCCN2C1=O (configuration not stated) | 37.4 | > 1000 | > 1000 | > 1000 | > 1000 | – |
| O=C1C2CCCN2C(=O)N1CCCCNCCOc1cccc(Br)c1 (configuration not stated) | 52 | > 1000 | 514 | > 1000 | > 1000 | – |
